CHO parental Ca: ATP-evoked calcium signal inhibitors, parental CHO, primary screen, counter-screen for OX1R antagonist project, cell-based, fluorescence, Fluo-8 calcium dye | parental CHO-K1, ATP-induced calcium, Fluo-8 fluorescence | hit rate 0.63% among 330,000 | AID 463079, 2010 | inhibition, % at 5.6 µM;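 active = inhibition above that plate's mean sample inhibition plus 3 SD, cut at about 26% in these data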
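Assay system: untransfected parental CHO cell line. Also added: ATP agonist challenge. Dosing: one dose, 5.6 µM nominal. Measured by: Fluo-8 fluorescence. Read-out: % inhibition. Benchmarks: ATP wells versus no-ATP DMSO wells. Repeats: no replicates.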
V1aR counter: agonists of human V1a receptor, primary screen, counter-screen for OXTR agonist project, fluorescence, CHO-V1R cells; hit rate 0.25% among 320,000; Fluo-8 calcium fluorescence, agonist mode; 0% DMSO, 100% 3 nM vasopressin; AID 2797, 2010; activation, % at 3 µM;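 active = activation above the mean activation of all tested compounds plus 3 SD, per screening run, cut at about 20% in these data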;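 note: signal is peak over basal fluorescence ratio across a 100 second FLIPR read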
OXTR ag: human OXTR agonists, primary screen, fluorescence, CHO-OTR cells, Fluo-8 calcium; Fluo-8 calcium fluorescence; normalized: DMSO 0%, oxytocin 100%; AID 2435, 2010; Oxytocin receptor (Homo sapiens), P30559; hit rate 0.32% among 320,000; activation, % at 3 µM;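 active = activation above the mean of all tested compounds plus 3 SD, cutoff set per screening run, cut at about 20% in these data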;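 note: peak over basal fluorescence ratio from a 100 s FLIPR kinetic read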
Target sequence (P30559 whole entry, looked up): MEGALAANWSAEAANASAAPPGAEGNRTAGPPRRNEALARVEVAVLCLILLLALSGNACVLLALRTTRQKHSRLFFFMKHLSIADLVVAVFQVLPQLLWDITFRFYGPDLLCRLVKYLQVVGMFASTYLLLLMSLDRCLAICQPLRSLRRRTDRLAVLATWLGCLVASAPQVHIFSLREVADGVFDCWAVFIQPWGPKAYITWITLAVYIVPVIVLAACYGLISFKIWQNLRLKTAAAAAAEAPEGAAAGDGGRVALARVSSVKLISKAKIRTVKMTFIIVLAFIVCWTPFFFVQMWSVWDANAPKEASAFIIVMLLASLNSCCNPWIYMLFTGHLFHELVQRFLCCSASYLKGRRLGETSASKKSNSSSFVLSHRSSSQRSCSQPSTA
OX1R antag-1: antagonists of human orexin 1 receptor (OX1R) | Orexin/Hypocretin receptor type 1 (Homo sapiens), O43613 | OX1R-expressing cells, FRET antagonist read-out | inhibition, % at 6.6 µM | hit rate 1.8% among 330,000; in the data active = inhibition mostly above about 38%, no sharp cut-off; inactive = mostly below about 40%
OXTR potentiate: human OXTR potentiators, primary screen, fluorescence, CHO-OTR cells, Fluo-8 calcium; Oxytocin receptor (Homo sapiens), P30559; Fluo-8 calcium fluorescence, potentiator mode; 0% = oxytocin EC15, 100% = EC100; activation, % at 3 µM; hit rate 0.061% among 320,000;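 active = activation above that plate's cutoff, the mean activation of tested compounds plus 3 SD, cut at about 6.6% in these data, passing the limit was not always enough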
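Dosing: Single dose, 3.0 µM nominal final compound concentration | Material: Human OTR in CHO cells | Technique: Kinetic Fluo-8 calcium fluorescence | Benchmarks: EC15 oxytocin alone as 0%, 75 nM oxytocin as 100% | Probe or stimulus: Oxytocin at about EC15, sub-maximal agonist stimulus | Incubation: Compound 6 min at room temperature before oxytocin, 100 s read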
OX1R antag-2: OX1R (HCRTR1) antagonists, primary screen, fluorescence, CHO/OX1R cells, Fluo-8 calcium, orexin A; Fluo-8 calcium fluorescence; inhibition, % at 5 µM; hit rate 0.43% among 330,000; AID 434989, 2010;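 active = inhibition above its plate's threshold, mean inhibition of all tested compounds on the plate plus 3 SD, cut at about 37% in these data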
Hits are given with their value; . = inactive; + = active, no number. A selection: hits, their analogues and other compounds. The true share with any hit is near 2.7%.

SMILES	CHO parental Ca	V1aR counter	OXTR ag	OX1R antag-1	OXTR potentiate	OX1R antag-2
COc1ccc(-n2c(SCC(=O)Nc3ccc(Br)cc3)nc(O)cc2=O)cc1	.	.	.	.	.	.
Nc1nonc1C(=O)NCCN=Cc1cc(Cc2ccccc2)cc(Br)c1O	62	.	.	.	.	.
CCCC[n+]1c2ccccc2cc2ccccc21	.	.	.	48	.	.
O=C(NC(N1CCOCC1)C(Cl)(Cl)Cl)c1cc([N+](=O)[O-])cc([N+](=O)[O-])c1 (centres undefined)	.	.	.	73	.	.
Cc1csc(NC(=O)CSc2nnc(-c3ccoc3C)o2)n1	.	.	.	.	.	.
CCCCOc1ccc(C(=O)NC)cc1	.	.	.	.	.	.
O=C(O)c1ccccc1N1C(=O)c2cccc3cccc(c23)C1=O	.	.	.	66	.	.
Cc1ccc(-n2ncc3c(=O)n(CC(=O)N(C(C)C)C(C)C)cnc32)cc1	.	.	.	.	.	.
Clc1ccc2[nH]c3c(N4CCC5(CC4)OCCO5)ncnc3c2c1	.	.	.	82	.	.
CC(C)CNC(=O)c1ccccc1NC(=O)/C=C/c1cccc([N+](=O)[O-])c1	.	.	.	.	.	.
O=C(CSc1nnnn1-c1ccc2c(c1)OCCO2)Nc1nc2c(s1)CCCC2	.	.	.	.	.	.
CCN(CC)C(=O)c1cccc2nc3ccccc3nc12	.	.	.	72.1	.	.
C=CCOc1ccccc1C(=O)/C=C1/C(=O)Nc2ccccc21	33	.	.	.	.	.
COc1ccc(OC2CCN(S(=O)(=O)c3cccc(F)c3)CC2)cc1	.	.	.	.	.	.
O=C(O)c1cc(-c2ccccc2)nn1CC1CC(c2cccc([N+](=O)[O-])c2)=NO1 (centres undefined)	.	.	.	.	.	.
NC1=NC(=O)/C(=C/c2ccccc2OCC(=O)Nc2ccc(F)cc2)S1	.	.	.	.	.	.
Cc1cc(C(=O)COc2ccc(Cl)cc2Br)c(C)n1C	26	.	.	.	.	.
CCN1C(=C2C(=O)c3ccccc3C2=O)C=Cc2ccccc21	.	.	.	62	.	.
O=C(CNC(=O)Cc1ccccc1)N=Nc1c(O)[nH]c2ccccc12	.	.	.	45	.	.
Cc1cccc(NC(=O)CCCN=C2NS(=O)(=O)c3ccccc32)c1C	.	.	.	.	.	.
C=CCNC(=O)c1ccc([N+](=O)[O-])c(Cl)c1	.	.	.	.	.	.
Cc1cc(-c2ccc(C)c(S(=O)(=O)NCCCN3CCN(c4ccccc4F)CC3)c2)on1	61	.	.	.	.	67
Clc1ccc(-c2nnc(CSc3nnc(-c4cccs4)n3Cc3ccccc3)o2)cc1	.	.	.	47	.	.
Cc1c(Cl)cccc1NC(=O)C(=O)NNC(=O)c1ccccc1F	24	.	.	.	.	.
O=c1ccc2c(-c3ccccc3)c3ccc(O)cc3oc-2c1	101	+	850	.	.	107
SMILES	CHO parental Ca	V1aR counter	OXTR ag	OX1R antag-1	OXTR potentiate	OX1R antag-2
COc1cccc(C(CC(=O)Nc2cccc3ccccc23)NC(=O)c2ccccc2)c1 (centres undefined)	.	.	.	35	.	.
ClC(Cl)(c1nnnn1-c1ccccc1)c1nnnn1-c1ccccc1	93	.	.	.	.	63
O=C(O)c1ccccc1Nc1ccc([N+](=O)[O-])c2nonc12	.	.	.	34	.	.
CSCC(C)N1CCC(N2CCC(C(=O)NCc3ccccn3)CC2)CC1 (centres undefined)	.	.	.	.	.	.
Cc1cc(NC(=O)C(C)SCC(=O)NCc2ccc(F)cc2)no1 (centres undefined)	.	.	.	.	.	.
COc1ccc(CCNc2nc(C)nc3c2nnn3Cc2ccccc2)cc1OC	.	.	.	.	.	.
COCCN(C(=O)COC(=O)c1ccccc1NCc1ccco1)c1c(N)n(Cc2ccccc2)c(=O)[nH]c1=O	.	.	.	42	.	.
CC1CCCN(C(=O)COC(=O)CSc2ccc(C(N)=O)cc2[N+](=O)[O-])C1 (centres undefined)	.	.	.	74	.	.
COc1ccc(NC2CCCN(C(=O)c3cn(C)c4ccccc34)C2)cc1 (centres undefined)	.	.	.	38	.	.
Cc1cccc(C)c1NC(=O)C(=O)NCCOc1ccc(Cl)cc1	.	.	22	.	.	.
CCOC(=O)COn1c(=O)c(-c2ccccc2)[n+]([O-])c2ccccc21	.	.	.	.	.	.
COc1ccc(C(=O)Nc2cccc3c2CCCC3)cc1	.	.	.	.	.	.
CCn1c(SCC(=O)Nc2nc3c(s2)CCCC3)nnc1-c1ccccc1	.	.	.	49	.	.
CCCC1=NN(C(=O)C(=O)Nc2ccc(Br)cc2)C(O)(C(F)(F)F)C1 (centres undefined)	.	.	.	50.2	.	.
Cc1ccc(S(=O)(=O)NCC(=O)OCC(=O)N2CC(C)OC(C)C2)cc1 (centres undefined)	.	.	.	.	.	.
C=CCN1C(=O)/C(=C/C=C2/N(CC)c3ccc(S(=O)(=O)N(C)C)cc3N2CC)SC1=S	.	26.3	29.6	.	.	.
O=C(CCCOc1ccc(Br)cc1)Nc1ccc(S(=O)(=O)N2CCOCC2)cc1	35	.	.	.	.	.
CC(=O)N/C(=C\c1ccccc1)C(=O)OC/C=C/c1ccccc1	.	.	.	.	.	.
COc1ccc(NS(=O)(=O)c2ccc(Cl)c(NC(=O)c3ccccc3F)c2)cc1	.	.	.	48.8	.	.
c1ccc(CNc2ncnc3c2cnn3Cc2ccccc2)cc1	.	21	25	.	.	.
CCCNC(=O)c1cc(Cl)c(NC(=O)C2=CSCCO2)cc1OC	.	.	.	.	.	.
O=C(CCl)Nc1cccc(S(=O)(=O)N2CCCCCC2)c1	.	.	.	.	.	.
COc1ccc(CN(CC(=O)NCc2ccc(F)cc2)C(=O)CCC(=O)Nc2cc(C)ccn2)cc1	.	.	.	.	.	.
O=C(Nc1ccc(Oc2ccccc2)cc1)C1CCN(c2c3c(nc4ncnn24)CCC3)CC1	49.2	.	.	.	.	35.9
Cc1sc2ncn(CC(=O)N3CCOCC3)c(=O)c2c1-c1ccccc1	.	.	.	.	.	.
COc1ccc2oc(C(=O)c3ccccc3)c(N)c2c1	.	.	.	64	.	.
CCOc1ccc(NS(=O)(=O)c2ccc(NC(=S)NC(C)=O)cc2)cc1	.	27	29	.	.	.
Cc1cc(C(=O)Nc2ccc(Cl)cc2)c(C)n1Cc1cccs1	.	.	.	.	.	.
Cc1ccc(S(=O)(=O)N2CCC(C(=O)Nc3cc(C(F)(F)F)ccc3N3CCOCC3)CC2)cc1C	.	.	.	.	.	.
